Experimental findings from ChEMBL document CHEMBL3407394, “Synthesis and in vitro anticancer activity evaluation of novel bioreversible phosphate inositol derivatives” (Eur J Med Chem, 2015) are described below.

The IC50 is the concentration at which inhibition is half-maximal.

SMILES strings stand for the structures. Where only a bound is given, the exact number is not on record here.

In data set [1] the test system is MDA-MB-231. The experiment in a line: Cytotoxicity against human MDA-MB-231 cells assessed as growth inhibition at 10 ug/ml after 72 hrs by MTT assay. Type of data set: functional. As to conditions: MDA-MB-231, 72 h, read-out: GI. The essentials: (§1)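 Single-concentration screen in A549, HeLa or MDA-MB-231 cells cultured in DMEM, 10% FBS, 1% penicillin/streptomycin. About 1000 cells/well were preincubated 12 h, and compound diluted in DMEM to the final well concentration (0.5% DMSO) for 72 h at 37 °C, 5% CO2. Readout was MTT 4 h, DMSO-solubilized formazan, OD570, with inhibition relative to DMSO vehicle. Cisplatin in 1% NaCl (pH 7) served as positive control.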

Data set [2] relates to MDA-MB-231. The data set can be described thus: Cytotoxicity against human MDA-MB-231 cells assessed as growth inhibition after 72 hrs by MTT assay. Type of data set: functional, cell-based. As to conditions: MDA-MB-231, 72 h. The gist of the method: (§2)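 A549, HeLa and MDA-MB-231 cells were grown in DMEM with 10% FBS and 1% penicillin/streptomycin. About 1000 cells/well were seeded and left 12 h, then exposed to a dilution series in DMSO (final 0.5% DMSO) for 72 h at 37 °C, 5% CO2. MTT in fresh medium was added for 4 h, formazan dissolved in DMSO, and OD570 read. Viability was normalized to vehicle, and IC50 taken by linear regression of concentration-response curves.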

Data set [3] can be described thus: Cytotoxicity against human MCF10A cells assessed as growth inhibition after 72 hrs by MTT assay. Type of data set: cell-based. As to conditions: MCF-10A. The gist of the method:
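MCF10A non-cancerous cells were maintained in DMEM/F12 with 5% horse serum. About 1000 cells/well were seeded and attached for 12 h, then dosed over a dilution series (DMSO vehicle, final 0.5%) for 72 h at 37 °C, 5% CO2. MTT in fresh medium ran 4 h, formazan was dissolved in DMSO and OD570 measured. Viability was relative to vehicle-treated cells, and IC50 came from linear regression of concentration-response curves.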
For orientation: Formazan colour is commonly taken as a measure of viable cells.

Data set [4] deals with A549. The experiment in a line: Cytotoxicity against human A549 cells assessed as growth inhibition at 10 ug/ml after 72 hrs by MTT assay. As to conditions: A549, 72 h, read-out: GI. Type of data set: functional. The gist of the method: as §1
The nature of data set [5]: Cytotoxicity against human MCF10A cells assessed as growth inhibition at 10 ug/ml after 72 hrs by MTT assay. The data set is classed as cell-based, MCF-10A. As to conditions: read-out: GI. The essentials: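 MCF10A cells in DMEM/F12 plus 5% horse serum, about 1000 per well, were incubated 12 h, then treated at one final well concentration diluted in DMEM (0.5% DMSO) for 72 h, 37 °C, 5% CO2. Viability was by MTT: 4 h in fresh medium, formazan dissolved in DMSO, absorbance at 570 nm, normalized to vehicle controls. Cisplatin in 1% NaCl, pH 7, was the positive control.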

Data set [6] has as its system HeLa. The experiment in a line: Cytotoxicity against human HeLa cells assessed as growth inhibition after 72 hrs by MTT assay. The data set is classed as functional, cell-based. The gist of the method: as §2
The subject of data set [7] is A549. The data set can be described thus: Cytotoxicity against human A549 cells assessed as growth inhibition after 72 hrs by MTT assay. The data set is classed as functional, cell-based. As to conditions: A549, 72 h. The gist of the method: as §2
Data set [8] concerns HeLa. The data set can be described thus: Cytotoxicity against human HeLa cells assessed as growth inhibition at 10 ug/ml after 72 hrs by MTT assay. Type of data set: functional. As to conditions: read-out: GI. The essentials: as §1

For the molecule `CC(=O)Oc1ccc(COP(=O)(OCc2ccc(OC(C)=O)cc2)O[C@@H]2[C@@H](OCc3ccccc3)[C@H](OP(=O)(OCc3ccc(OC(C)=O)cc3)OCc3ccc(OC(C)=O)cc3)[C@H](OCc3ccccc3)[C@H](OCc3ccccc3)[C@H]2OCc2ccccc2)cc1`, the inhibition of growth at 10 µg/mL in the data set with MDA-MB-231 [1] was 88.4%; in the data set on A549 [4], 27.1%; with HeLa [8] it was 27.2%. Further, the IC50 with MDA-MB-231 [2] is 28.6 µM; in data set [3], more than 40 µM; with HeLa [6], 12.2 µM; in the data set with A549 [7], 26.7 µM. For the same molecule, the inhibition at 72 h, 10 ug/ml in data set [5] worked out at 10.5%.

Consider `CC(=O)Oc1ccc(COP(=O)(OCc2ccc(OC(C)=O)cc2)OC2C3OC4OC2C(OP(=O)(OCc2ccc(OC(C)=O)cc2)OCc2ccc(OC(C)=O)cc2)C(O4)C3OP(=O)(OCc2ccc(OC(C)=O)cc2)OCc2ccc(OC(C)=O)cc2)cc1` (stereo not given), for which the inhibition of growth at 10 µg/mL with MDA-MB-231 [1] is 92.4%; in the data set with A549 [4] it was 85.8%; in the data set on HeLa [8] it was 94.2%. Besides, the IC50 in the data set on MDA-MB-231 [2] is 1.89 µM; in data set [3] it was more than 20 µM; in the data set on HeLa [6], 1.41 µM; in the data set with A549 [7], 7.09 µM. Besides, the inhibition at 72 h, 10 ug/ml in data set [5] was -2.9%.

As to `CC(=O)Oc1ccc(COP(=O)(OCc2ccc(OC(C)=O)cc2)OC2C3OCOC2C(OP(=O)(OCc2ccc(OC(C)=O)cc2)OCc2ccc(OC(C)=O)cc2)C(OP(=O)(OCc2ccc(OC(C)=O)cc2)OCc2ccc(OC(C)=O)cc2)C3OCc2ccccc2)cc1` (stereo not given), the inhibition of growth at 10 µg/mL in the data set with MDA-MB-231 [1] is 94.4%; in the data set on A549 [4], 94%; in the data set with HeLa [8] it was 94.3%. Moreover, the IC50 was 1.68 µM with MDA-MB-231 [2], more than 20 µM in data set [3], 1.08 µM with HeLa [6] and 4.27 µM with A549 [7]. Further, in data set [5], the inhibition at 72 h, 10 ug/ml came out at 2.5%.

With `C#CCO[C@@H]1[C@@H](OCc2ccccc2)[C@H](OP(=O)(OCc2ccc(OC(C)=O)cc2)OCc2ccc(OC(C)=O)cc2)[C@H](OP(=O)(OCc2ccc(OC(C)=O)cc2)OCc2ccc(OC(C)=O)cc2)[C@H](OP(=O)(OCc2ccc(OC(C)=O)cc2)OCc2ccc(OC(C)=O)cc2)[C@H]1OCc1ccccc1`, the inhibition of growth at 10 µg/mL in the data set on MDA-MB-231 [1] was determined as 88.1%; with A549 [4] it was 2.5%; with HeLa [8] it was 100%. The IC50 is more than 30 µM with MDA-MB-231 [2], more than 30 µM in data set [3], 19 µM in the data set with HeLa [6] and more than 30 µM with A549 [7]. Besides, in data set [5], the inhibition at 72 h, 10 ug/ml came out at 15.4%.

Regarding `CC(=O)Oc1ccc(COP(=O)(OCc2ccc(OC(C)=O)cc2)O[C@@H]2[C@@H](OP(=O)(OCc3ccc(OC(C)=O)cc3)OCc3ccc(OC(C)=O)cc3)[C@H](OCc3ccccc3)[C@@H](OCc3ccccc3)[C@H](OCc3ccccc3)[C@@H]2OP(=O)(OCc2ccc(OC(C)=O)cc2)OCc2ccc(OC(C)=O)cc2)cc1`, the inhibition of growth at 10 µg/mL with MDA-MB-231 [1] turned out to be 52.8%; in the data set with A549 [4], 34.9%; in the data set with HeLa [8], 68.5%. Further, the IC50 with MDA-MB-231 [2] was 3.28 µM; in data set [3], more than 20 µM; in the data set on HeLa [6], more than 20 µM; in the data set with A549 [7] it was 3.17 µM. Further, in data set [5], the inhibition at 72 h, 10 ug/ml was 55.3%.
